# What was measured:
# [1] = test system: IKBKE kinase-dependent activity of IRF3; details: ref [44]; cited from earlier work
# [2] = test system: SARS-CoV-2 B.1.617.2 pseudovirus; details: in vivo, ip
# [3] = test system: STING-dependent IRF3; details: ref [44]; cited from earlier work
# [4] = test system: SARS-CoV-2 B.1.351 pseudovirus; details: in vivo, ip
# [5] = test system: immunoregulatory cytokines such as interferons and tumor necrosis factors; details: in vivo and in vitro, ref [29], [30], [31], [32]; cited from earlier work
# [6] = test system: SARS-CoV-2 infection and symptomatology; details: in vivo; cited from earlier work
# [7] = test system: animal model; details: repeated injections with high dose; ref [28]; cited from earlier work
# [8] = test system: DC 2.4 cells; experiment: DC 2.4 activation by flow cytometry; type: cell-based; details: 10 μg/mL, 24 h
# Procedure, shortened: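 DC 2.4 cells (1 × 10^6 per well) were cultured 12 h, then exposed to 10 μg test compound or tetrapeptide for 24 h. Staining used DAPI live/dead for viability, anti-CD40 and anti-CD86 for maturation, and anti-IL-4 and anti-TNF-α for function. At least 50,000 cells per sample were read by flow cytometry.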
# [9] = test system: RIG-I-like receptor (RLR) signaling pathway; experiment: Transcriptome sequencing analysis of lymph node immune cells; type: in vivo, Balb/c mice; details: WGCNA; AAS (Fig. 4g) or naked amantadine (Fig S7)
# [10] = naked amantadine; ref [33], [54], [55]; cited from earlier work
# [11] = naked amantadine; ref [33], [54], [55]; cited from earlier work; remark: listed apart in the source
# [12] = test system: DC 2.4 cells; experiment: Cellular uptake inhibition; type: cell-based; details: read-out: inhibition rate of AAS uptake by DCs
# Procedure, shortened: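 DC 2.4 cells were grown in DMEM with 10% FBS and penicillin/streptomycin at 37 °C, 5% CO2, then seeded at 5 × 10^5 per well for 24 h. Cells were pretreated 1 h with 5 μM cytochalasin B or cytochalasin D, then given 5 μg Cy5-labelled AAS for 2 h. They were washed in PBS/2% FBS, fixed in 2% paraformaldehyde for 10 min, and Cy5 uptake was read by flow cytometry.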
smiles,measurement,setting,value
CCn1c(-c2nonc2N)nc2c(C#CC(C)(C)O)ncc(OC[C@H]3CCCNC3)c21 [GSK690693],inhibition of IKBKE kinase-dependent activity of IRF3 (GSK690693),[1],inhibit the IKBKE kinase-dependent activity of IRF3
same,decrease of neutralizing antibody against B.1.617.2 vs AAS+RBD group,[2],6 fold
same,inhibition of STING-dependent IRF3 activation,[3],inhibit the activation of STING-dependent IRF3
same,decrease of neutralizing antibody against B.1.351 vs AAS+RBD group,[4],7 fold
NC12CC3CC(CC(C3)C1)C2 [amantadine],secretion of immunoregulatory cytokines,[5],increase the secretion of multiple immunoregulatory cytokines
same,prevention of SARS-CoV-2 infection and symptomatology,[6],can prevent SARS-CoV-2 infection and symptomatology
same,adverse reactions,[7],not observed
same,immunostimulation activity against immune cells,[8],possesses the immunostimulation activity
same,protein-protein interaction (PPI) network key genes,[9],"three RLR signaling pathway-related genes (Oasl2, RIG-I and IRF3) located in the central position"
same,half-life period in vivo,[10],short half-life period
same,water solubility,[11],unsatisfactory water solubility
C=C1[C@@H](C)[C@H]2[C@H](Cc3ccccc3)NC(=O)[C@]23OC(=O)/C=C/[C@H](O)CCC[C@@H](C)C/C=C/[C@H]3[C@@H]1O [cytochalasin B],inhibition at 5 µM,[12],11.7%
C=C1[C@@H](C)[C@H]2[C@H](Cc3ccccc3)NC(=O)[C@]23[C@H](OC(C)=O)/C=C/[C@@](C)(O)C(=O)[C@@H](C)C/C=C/[C@H]3[C@@H]1O [cytochalasin D],inhibition at 5 µM,[12],46%
CN(C)c1ccc(C(=C2C=CC(=[N+](C)C)C=C2)c2ccccc2)cc1.CN(C)c1ccc(C(=C2C=CC(=[N+](C)C)C=C2)c2ccccc2)cc1.O=C(O)C(=O)O.O=C([O-])C(=O)O.O=C([O-])C(=O)O [malachite green oxalate],decrease of neutralizing antibody against B.1.351 vs AAS+RBD group,[4],4 fold
